Measurements as given in ChEMBL document CHEMBL1255367, “Potency of SMP-601, a novel carbapenem, in hematogenous murine bronchopneumonia caused by methicillin-resistant and vancomycin-intermediate Staphylococcus aureus” (Antimicrob Agents Chemother, 2008).
Converted amounts (≈) assume the structure as drawn. The source made the active and inactive calls. The calls are words filed in the database; no cut-off is given here.

What was measured:
[1] = Half life in lung of methicillin-resistant Staphylococcus aureus infected ddY mouse at 100 mg/kg, ip administered 1 day post infection by paper disk bioassay method; format: ADME, organism-based; design: dose 100 mg/kg, route intraperitoneal
Procedure, shortened: (§1)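 MRSA-infected mice, one day post-inoculation, received a single 100 mg/kg i.p. dose. Serum and lung homogenate collected at 5–120 min, n = 3 per time point. Paper disk bioassay with Bacillus subtilis ATCC 6633, triplicate, 50 µl sample. Detection limits 0.07 µg/ml (serum) and 0.12 µg/ml (lung). Standards in pooled murine matrix, linear-regression curves. Moment analysis.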

[2] = Half life of free unbound fraction in serum of methicillin-resistant Staphylococcus aureus infected ddY mouse at 100 mg/kg, ip administered 1 day post infection by paper disk bioassay method; format: ADME, organism-based; design: dose 100 mg/kg, route intraperitoneal; procedure, shortened: as §1
[3] = Half life in serum of methicillin-resistant Staphylococcus aureus infected ddY mouse at 100 mg/kg, ip administered 1 day post infection by paper disk bioassay method; format: ADME, organism-based; design: dose 100 mg/kg, route intraperitoneal; procedure, shortened: as §1
[4] = Cmax in lung of methicillin-resistant Staphylococcus aureus infected ddY mouse at 100 mg/kg, ip administered 1 day post infection by paper disk bioassay method; format: ADME, organism-based; design: dose 100 mg/kg, route intraperitoneal; procedure, shortened: as §1
[5] = test system: Serum; test: fCmax in serum of methicillin-resistant Staphylococcus aureus infected ddY mouse at 100 mg/kg, ip administered 1 day post infection by paper disk bioassay method; format: ADME, organism-based; design: dose 100 mg/kg, route intraperitoneal; conditions: in vivo, 24 h; procedure, shortened: as §1
[6] = Cmax in serum of methicillin-resistant Staphylococcus aureus infected ddY mouse at 100 mg/kg, ip administered 1 day post infection by paper disk bioassay method; format: ADME, organism-based; design: dose 100 mg/kg, route intraperitoneal; procedure, shortened: as §1
[7] = AUC (0 to infinity) in lung of methicillin-resistant Staphylococcus aureus infected ddY mouse at 100 mg/kg, ip administered 1 day post infection by paper disk bioassay method; format: ADME, organism-based; design: dose 100 mg/kg, route intraperitoneal, time infinity; procedure, shortened: as §1
[8] = test system: Serum; test: fAUC (0 to infinity) in serum of methicillin-resistant Staphylococcus aureus infected ddY mouse at 100 mg/kg, ip administered 1 day post infection by paper disk bioassay method; format: ADME, organism-based; design: dose 100 mg/kg, route intraperitoneal; conditions: in vivo, 24 h; procedure, shortened: as §1
[9] = AUC (0 to infinity) in serum of methicillin-resistant Staphylococcus aureus infected ddY mouse at 100 mg/kg, ip administered 1 day post infection by paper disk bioassay method; format: ADME, organism-based; design: time infinity, dose 100 mg/kg, route intraperitoneal; procedure, shortened: as §1
[10] = test system: Staphylococcus aureus; test: Antibacterial activity against vancomycin-intermediate Staphylococcus aureus Mu50 infected in ddY mouse assessed as survival of the mouse at 100 mg/kg, ip administered 1 day postinfection measured after 10 days; format: functional; conditions: route intraperitoneal
Procedure, shortened: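 Cyclophosphamide-pretreated (100 mg/kg, days −3 and −1) ddY mice infected i.v. with Mu50 agar beads at 2 x 10^9 to 4 x 10^9 CFU/ml. Treated 100 mg/kg i.p. b.i.d. from day 1 for 10 days. Survival recorded daily for 10 days, n = 10, Kaplan-Meier curves.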

[11] = test system: Staphylococcus aureus; test: Antibacterial activity against vancomycin-intermediate Staphylococcus aureus Mu50 infected in ddY mouse assessed as viable bacteria in lungs at 100 mg/kg, ip administered 1 day postinfection measured after 3 days (Rvb=9.64 +/- 0.63 log CFU/ml); format: functional; conditions: route intraperitoneal
[12] = test system: Staphylococcus aureus; test: Antibacterial activity against methicillin-resistant Staphylococcus aureus NUMR101 infected in ddY mouse assessed as viable bacteria in lungs at 100 mg/kg, ip administered 1 day postinfection (Rvb=8.42 +/- 0.50 log CFU/ml); format: functional; conditions: route intraperitoneal
[13] = test system: Staphylococcus aureus; test: Antibacterial activity against methicillin-resistant Staphylococcus aureus NUMR101 by broth microdilution method; format: functional
Procedure, shortened: (§2)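 Broth microdilution in Mueller-Hinton II broth. Inoculum 5 x 10^5 CFU/ml. Drugs dissolved in sterile water just before use.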

[14] = test system: Staphylococcus aureus; test: Antibacterial activity against vancomycin intermediate Staphylococcus aureus Mu50 by broth microdilution method; format: functional; procedure, shortened: as §2
[15] = T>MIC in serum of methicillin-resistant Staphylococcus aureus infected ddY mouse at 10 mg/kg, ip BID by paper disk bioassay method; format: functional; conditions: route intraperitoneal
[16] = fT>MIC in serum of methicillin-resistant Staphylococcus aureus infected ddY mouse at 10 mg/kg, ip BID by paper disk bioassay method; format: functional; conditions: route intraperitoneal
[17] = T>MIC in lung of methicillin-resistant Staphylococcus aureus infected ddY mouse at 10 mg/kg, ip BID by paper disk bioassay method; format: functional; conditions: route intraperitoneal
[18] = T>MIC in serum in vancomycin intermediate Staphylococcus aureus infected ddY mouse at 100 mg/kg, ip BID by paper disk bioassay method; format: functional; conditions: route intraperitoneal
[19] = fT>MIC in serum in vancomycin intermediate Staphylococcus aureus infected ddY mouse at 100 mg/kg, ip BID by paper disk bioassay method; format: functional; conditions: route intraperitoneal
[20] = T>MIC in lung in vancomycin intermediate Staphylococcus aureus infected ddY mouse at 100 mg/kg, ip BID by paper disk bioassay method; format: functional; conditions: route intraperitoneal
[21] = test system: Serum; test: Protein binding in serum of methicillin-resistant Staphylococcus aureus infected ddY mouse at 100 mg/kg, ip; format: ADME, organism-based; design: dose 100 mg/kg, route intraperitoneal; conditions: in vivo
[22] = test system: Staphylococcus aureus; test: Antibacterial activity against vancomycin intermediate Staphylococcus aureus Mu50 infected in ddY mouse assessed as decrease in lung abscesses at 100 mg/kg, ip after 3 days; format: functional, organism-based; design: dose 100 mg/kg
Procedure, shortened: (§3)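 Mice pretreated with cyclophosphamide (100 mg/kg, days −3 and −1) and infected i.v. with Mu50 agar beads (4 x 10^7 to 6 x 10^7 CFU/ml). Given 100 mg/kg i.p. b.i.d. for 3 days, then sacrificed. Lungs fixed in formalin and stained with H&E. Abscesses counted per slice, lung area by cross-section paper, n = 3.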

[23] = test system: Staphylococcus aureus; test: Antibacterial activity against vancomycin intermediate Staphylococcus aureus Mu50 infected in ddY mouse assessed as decrease in lung inflammation at 100 mg/kg, ip after 3 days; format: functional, organism-based; design: dose 100 mg/kg; procedure, shortened: as §3
[24] = AUC (0 to infinity) in serum of methicillin-resistant Staphylococcus aureus infected ddY mouse at 100 mg/kg, ip administered 1 day post infection by fluorescence polarization immunoassay; format: ADME, organism-based; design: time infinity, dose 100 mg/kg, route intraperitoneal
Procedure, shortened: (§4)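 Single 100 mg/kg i.p. dose given 1 day after i.v. MRSA NUMR101 agar-bead infection. Mice killed 5, 15, 30, 60, 90, 120 min after dosing, n = 3 per time point. Serum and saline lung homogenate stored at –80°C. Assayed by fluorescence polarization immunoassay (detection limit 2 µg/ml) against standard curves in pooled murine serum or lung homogenate. Parameters by moment analysis.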

[25] = test system: Serum; test: fAUC (0 to infinity) in serum of methicillin-resistant Staphylococcus aureus infected ddY mouse at 100 mg/kg, ip administered 1 day post infection by fluorescence polarization immunoassay; format: ADME, organism-based; design: dose 100 mg/kg, route intraperitoneal; conditions: in vivo, 24 h; procedure, shortened: as §4
[26] = AUC (0 to infinity) in lung of methicillin-resistant Staphylococcus aureus infected ddY mouse at 100 mg/kg, ip administered 1 day post infection by fluorescence polarization immunoassay; format: ADME, organism-based; design: time infinity, dose 100 mg/kg, route intraperitoneal; procedure, shortened: as §4
[27] = Cmax in serum of methicillin-resistant Staphylococcus aureus infected ddY mouse at 100 mg/kg, ip administered 1 day post infection by fluorescence polarization immunoassay; format: ADME, organism-based; design: dose 100 mg/kg, route intraperitoneal; procedure, shortened: as §4
[28] = test system: Serum; test: fCmax in serum of methicillin-resistant Staphylococcus aureus infected ddY mouse at 100 mg/kg, ip administered 1 day post infection by fluorescence polarization immunoassay; format: ADME, organism-based; design: dose 100 mg/kg, route intraperitoneal; conditions: in vivo, 24 h; procedure, shortened: as §4
[29] = Cmax in lung of methicillin-resistant Staphylococcus aureus infected ddY mouse at 100 mg/kg, ip administered 1 day post infection by fluorescence polarization immunoassay; format: ADME, organism-based; design: dose 100 mg/kg, route intraperitoneal; procedure, shortened: as §4
[30] = Half life in serum of methicillin-resistant Staphylococcus aureus infected ddY mouse at 100 mg/kg, ip administered 1 day post infection by fluorescence polarization immunoassay; format: ADME, organism-based; design: dose 100 mg/kg, route intraperitoneal; procedure, shortened: as §4
[31] = Half life of free unbound fraction in serum of methicillin-resistant Staphylococcus aureus infected ddY mouse at 100 mg/kg, ip administered 1 day post infection by fluorescence polarization immunoassay; format: ADME, organism-based; design: dose 100 mg/kg, route intraperitoneal; procedure, shortened: as §4
[32] = Half life in lung of methicillin-resistant Staphylococcus aureus infected ddY mouse at 100 mg/kg, ip administered 1 day post infection by fluorescence polarization immunoassay; format: ADME, organism-based; design: dose 100 mg/kg, route intraperitoneal; procedure, shortened: as §4
[33] = Ratio of AUC (0 to 24 hrs) in lung in vancomycin intermediate Staphylococcus aureus infected ddY mouse at 100 mg/kg, ip BID to MIC for methicillin-resistant Staphylococcus aureus

C[C@H]1C=C(c2csc(SC3=C(C(=O)O)N4C(=O)[C@H]([C@@H](C)O)[C@H]4[C@H]3C)n2)CN1 [RAZUPENEM]
half-life [1]: 0.61 h | half-life [2]: 0.84 h | half-life [3]: 0.84 h | Cmax [4]: 18000 ng/mL | fCmax [5]: 25.81 µg/mL | Cmax [6]: 108000 ng/mL | AUC(0-inf) [7]: 28.4 µg·h/mL | fAUC [8]: 30.6 µg·h/mL | AUC(0-inf) [9]: 127 µg·h/mL | Activity [10]: 70% | CFU/ml [11]: 7.42 log CFU/ml | CFU/ml [12]: 5.5 log CFU/ml | MIC [13]: 2 µg/mL (≈ 4.91 µM) | MIC [14]: 2 µg/mL (≈ 4.91 µM) | fT>MIC [15]: 16.9 | fT>MIC [16]: 2.9 | fT>MIC [17]: 0 | fT>MIC [18]: 28.2 | fT>MIC [19]: 23.6 | fT>MIC [20]: 20.3 | Activity [21]: 76% | Activity [22]: Active | Activity [23]: Active

CN[C@H](CC(C)C)C(=O)N[C@H]1C(=O)N[C@@H](CC(N)=O)C(=O)N[C@H]2C(=O)N[C@H]3C(=O)N[C@H](C(=O)N[C@H](C(=O)O)c4cc(O)cc(O)c4-c4cc3ccc4O)[C@H](O)c3ccc(c(Cl)c3)Oc3cc2cc(c3O[C@@H]2O[C@H](CO)[C@@H](O)[C@H](O)[C@H]2O[C@H]2C[C@](C)(N)[C@H](O)[C@H](C)O2)Oc2ccc(cc2Cl)[C@H]1O [VANCOMYCIN]
AUC(0-inf) [24]: 261 µg·h/mL | Activity [10]: 20% | CFU/ml [11]: 8.72 log CFU/ml | CFU/ml [12]: 5.29 log CFU/ml | fAUC [25]: 196 µg·h/mL | AUC(0-inf) [26]: 127 µg·h/mL | Cmax [27]: 60800 ng/mL | fCmax [28]: 45.6 µg/mL | Cmax [29]: 38500 ng/mL | half-life [30]: 2.95 h | half-life [31]: 2.95 h | half-life [32]: 1.72 h | MIC [14]: 8 µg/mL (≈ 5.52 µM) | Activity [21]: 25% | AUC0-24/MIC at 10 mg/kg [33]: 31.8 µg/mL
